In BindingDB's records for doi:10.1021/acsmedchemlett.1c00308 (Uniformed Services University of The Health Sciences, 2021):

Tested on: ERG (ERG oncoprotein, ETS transcription factor) in VCaP cells
Test: Inhibition of ERG in human VCaP cells after 48 hrs by Western blotting analysis
Procedure, shortened: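 In VCaP prostate cancer cells, ERG and RIOK2 protein levels were measured by Western blot after treatment. IC50 values were derived from the concentration-response of protein inhibition.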

Compound | IC50 [µM]
O=S(=O)(O)c1cccc2c(S(=O)(=O)O)cccc12 | > 0.5
Oc1ccc2ccccc2c1/N=N/c1nccs1 [DNDI1417016] | 0.31
